Drawing on ChEMBL document CHEMBL1122927, “Metabolism of the nigrostriatal toxin 1-methyl-4-phenyl-1,2,3,6-tetrahydropyridine by liver homogenate fractions” (J Med Chem, 1985), this text covers Amount of metabolite for two molecules.

Format in all cases: ADME
Common to all, as to settings: microsomes

The species named for data set [1] is Oryctolagus cuniculus. Nature of the data set: Formation of metabolite by rabbit liver microsomal preparation in absence of NADPH, at 2 hours. The procedure, abridged:
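Rabbit liver microsomes (2–3 mg protein/mL), 100 mM Hepes pH 7.6, 0.5–1.0 mM MPTP, with the NADPH-generating system omitted; 37 °C for 2 h. Stopped with cold acetonitrile and centrifuged. Nor and N-oxide products measured by reverse-phase HPLC at 254 nm as nmol/mL per 2 h.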

The species named for data set [2] is Oryctolagus cuniculus. The data set can be described thus: Formation of metabolite by rabbit liver microsomal preparation in presence of Co-O2 (90:10),at 2 hour. The procedure, abridged:
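Buffer was saturated with CO-O2 (90:10), and incubation ran in sealed vials under that gas. Rabbit liver microsomes (2–3 mg protein/mL), 100 mM Hepes pH 7.6, NADPH-generating system, 0.5–1.0 mM MPTP, 37 °C, 2 h. Stopped with cold acetonitrile. Nor and N-oxide products quantified by reverse-phase HPLC (254 nm) as nmol/mL per 2 h.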

The species named for data set [3] is Oryctolagus cuniculus. Nature of the data set: Formation of metabolite by rabbit liver microsomal preparation in presence of N2,at 2 hour. The procedure, abridged:
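Incubation under 100% N2, with N2-saturated buffer in sealed vials. Rabbit liver microsomes (2–3 mg protein/mL), 100 mM Hepes pH 7.6, NADPH-generating system, 0.5–1.0 mM MPTP, 37 °C, 2 h. Stopped with ice-cold acetonitrile. Nor and N-oxide products read by reverse-phase HPLC at 254 nm, expressed as nmol/mL per 2 h.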

Data set [4] is filed under the species Oryctolagus cuniculus. Nature of the data set: Formation of metabolite by rabbit liver microsomal preparation in presence of NADPH, at 2 hours. The procedure, abridged: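 Male New Zealand white rabbit liver microsomes (100000g pellet, 2–3 mg protein/mL) in 100 mM Hepes pH 7.6 with an NADPH-generating system and 0.5–1.0 mM MPTP, in air, 37 °C, 2 h. Stopped with 2 volumes ice-cold acetonitrile, then centrifuged. Reverse-phase HPLC (acetonitrile/100 mM acetic acid 65:35, pH 5.6, 254 nm) quantified nor and N-oxide peaks as nmol/mL per 2 h.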

Data set [5] is filed under the species Oryctolagus cuniculus. Nature of the data set: Formation of metabolite by rabbit liver microsomal preparation in presence of SKF525A,at 2 hour. The procedure, abridged: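 Rabbit liver microsomes were preincubated 5 min with SKF 525A (5 × 10⁻⁴ M) before MPTP (0.5–1.0 mM) was added. Run in 100 mM Hepes pH 7.6 with an NADPH-generating system, 2–3 mg protein/mL, 37 °C, 2 h. Stopped with cold acetonitrile. Nor and N-oxide products quantified by reverse-phase HPLC (254 nm) as nmol/mL per 2 h.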

As to `C[N+]1([O-])CC=C(c2ccccc2)CC1` (stereo not given), the Amount of metabolite was determined as 0 nM ml-1 in data set [1]; 160 nM ml-1 in data set [2]; 0 nM ml-1 in data set [3]; 190 nM ml-1 in data set [4]; 170 nM ml-1 in data set [5].
Take `C1=C(c2ccccc2)CCNC1`: the Amount of metabolite was 0 nM ml-1 in data set [1]; 53 nM ml-1 in data set [2]; 16 nM ml-1 in data set [3]; 130 nM ml-1 in data set [4]; 70 nM ml-1 in data set [5].
